The subject of series [1] is MDA-MB-231. Kind of series: Induction of DNA double strand breaks in human MDA-MB-231 cells assessed as gammaH2AX phosphorylation at 1 uM incubated for 16 hrs by flow cytometry (reference value: 6.1 +/-0.7%). It counts as functional. (In general: Flow cytometry measures light scatter and fluorescence of single cells or particles in a stream.)
Series [2] relates to MDA-MB-231. Kind of series: Antiproliferative activity against human MDA-MB-231 cells assessed as reduction in cell viability at 10 uM after 4 days by [3H]-thymidine incorporation assay relative to control. In kind it is functional. The essentials: (§1)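 MDA-MB-231 and HCT116 cells (ATCC) seeded at 3000 cells/well on tissue-culture-treated plates as monolayers and incubated 3 days. Compound then added for four days. 3H-thymidine pulse of 0.04 µCi/well for 5 h before harvest. Proliferation read as 3H-thymidine incorporation into S-phase DNA. Mean % of untreated cells is reported; IC50 is the concentration giving 50% inhibition.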
For orientation: Incorporation of labelled thymidine or its analogues reports DNA synthesis.

In series [3] the test system is MDA-MB-231. As to the kind of experiment: Antiproliferative activity against human MDA-MB-231 cells assessed as reduction in cell viability after 4 days by [3H]-thymidine incorporation assay. It counts as functional, cell-based. The essentials:
as §1

The test system of series [4] is HCT-116. As to the kind of experiment: Antiproliferative activity against human HCT116 cells assessed as reduction in cell viability at 10 uM after 4 days by [3H]-thymidine incorporation assay relative to control. In kind it is functional. A digest of the protocol:
as §1

The subject of series [5] is MDA-MB-231. As to the kind of experiment: Induction of DNA double strand breaks in human MDA-MB-231 cells assessed as gammaH2AX phosphorylation at 10 uM incubated for 16 hrs by flow cytometry (reference value: 6.1 +/-0.7%). In kind it is functional.
For series [6], the system named is HCT-116. Kind of series: Antiproliferative activity against human HCT116 cells assessed as reduction in cell viability after 4 days by [3H]-thymidine incorporation assay. In kind it is functional, cell-based. A digest of the protocol: as §1
Series [7] in a line: Stability of carbenium ionic form, pKR+ of the compound by spectrophotometric analysis. In kind it is physicochemical. The essentials:
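Calibration of molar absorbance at the 330 nm peak, made with the compound in 0.1 M acetic acid, where the alcohol is completely ionised. pKR+ derived from the absorbance relationship in eqn (1).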

Series [8] deals with HCT-116. Kind of series: Antiproliferative activity against human HCT116 cells cultured as 3D-spheroids assessed as reduction in cell viability after 4 days by [3H]-thymidine incorporation assay. It counts as functional, cell-based. The essentials:
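HCT116 spheroids: 4000 cells/well seeded in ultra-low attachment plates, then centrifuged at 1000 × g for 10 min to start spheroid formation. After 3 days, compounds added for four days. 3H-thymidine (0.08 µCi/well) added 16 h before harvest. Inhibition read as thymidine incorporation relative to untreated cells. IC50 is the concentration giving 50% inhibition.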

The test system of series [9] is MDA-MB-231. As to the kind of experiment: Induction of DNA double strand breaks in human MDA-MB-231 cells assessed as gammaH2AX phosphorylation at 5 uM incubated for 16 hrs by flow cytometry (reference value: 6.1 +/-0.7%). It counts as functional.
Series [10] in a line: Dissociation constant, pKa of the compound. In kind it is physicochemical.
The subject of series [11] is Calf thymus DNA. As to the kind of experiment: Binding affinity to calf thymus DNA assessed as binding constant by emission titration analysis. As to conditions: Bos taurus. It counts as nucleic-acid assay.
A further series relates to dsDNA. As to the kind of experiment: Binding affinity to 12-mer duplex oligonucleotide (unknown origin) assessed as melting temperature at 5 uM in sodium phosphate buffer at pH 7 by UV-VIS spectrophotometry (reference value: 52.8 degC). In kind it is nucleic-acid assay.
Series [12] relates to MDA-MB-231. As to the kind of experiment: Antiproliferative activity against human MDA-MB-231 cells assessed as cell viability at 10 uM after 4 days by [3H]-thymidine incorporation assay relative to control. In kind it is functional. The note with it: read-out: Activity. The essentials: as §1
The test system of series [13] is HCT-116. Kind of series: Antiproliferative activity against human HCT116 cells assessed as cell viability at 10 uM after 4 days by [3H]-thymidine incorporation assay relative to control. The note with it: read-out: Activity. It counts as functional. A digest of the protocol: as §1
For series [14], the system named is MDA-MB-231. As to the kind of experiment: Cell cycle arrest in human MDA-MB-231 cells assessed as accumulation at S-phase at 1 to 10 uM incubated for 16 hrs by flow cytometry. In kind it is functional, cell-based.
Series [15] has as its system Calf thymus DNA. As to the kind of experiment: Binding affinity to calf thymus DNA assessed as binding constant at 25 uM in sodium phosphate buffer solution at pH 7 by UV-Visible spectrophotometry. In kind it is nucleic-acid assay. The note with it: Bos taurus.
Series [16] has as its system Calf thymus DNA. Kind of series: Binding affinity to calf thymus DNA assessed as binding constant at 1 uM incubated for 24 hrs by competitive dialysis technique. It counts as nucleic-acid assay. The note with it: Bos taurus.
Series [17] relates to MDA-MB-231. As to the kind of experiment: Cell cycle arrest in human MDA-MB-231 cells assessed as accumulation at G2 phase at 1 to 10 uM incubated for 16 hrs by flow cytometry. It counts as functional, cell-based.
Series [18] relates to MDA-MB-231. As to the kind of experiment: Cell cycle arrest in human MDA-MB-231 cells assessed as accumulation at G1 phase at 1 to 10 uM incubated for 16 hrs by flow cytometry. It counts as functional, cell-based.
Series [19] deals with MDA-MB-231. Kind of series: Cell cycle arrest in human MDA-MB-231 cells assessed as accumulation at S-phase at 1 uM incubated for 16 hrs by flow cytometry. It counts as functional, cell-based. A digest of the protocol: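 Cells seeded at 106 per well in 6-well plates, exposed to compound for 16 h, harvested, washed, blocked in 1% FCS/PBS. Stained with anti-γH2AX (phospho-Ser139, 1:500, 2 h, room temperature), then Alexa 488 anti-mouse Fab (1:400, 1 h, room temperature, dark). Counterstained with RNase (1 µg/mL) plus propidium iodide (10 µg/mL) for 30 min. Cell-cycle profiles read by flow cytometry.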

The source made the active and inactive calls. No cut-off for these calls is given here.

The inhibition is the change of the read-out against control, counted positive when it falls. What is called IC50 is the point on the concentration scale where inhibition reaches its midpoint. For the compound `CCCn1c2cccc3oc4cccc5c4[c+](c32)c2c1cccc2n5CCC`, the Activity in the series on MDA-MB-231 [1] was determined as 13.6%; in the series on MDA-MB-231 [5], 2.4%; with MDA-MB-231 [9], 1.3%. The inhibition result in the series on MDA-MB-231 [2] and in the series with HCT-116 [4] was “Active” each time. The IC50 is 77.5 nM in the series on MDA-MB-231 [3], 106 to 111 nM in the series on HCT-116 [6] and 21 nM in the series with HCT-116 [8]. In addition, the “pKR+” value in series [7] is recorded as 19.4.

Broadly, the pKa is the negative logarithm of the acid dissociation constant. As to `c1cc2[nH]c3cccc4oc5cccc6oc(c1)c2[c+](c34)c65`, the inhibition at 10 µM with MDA-MB-231 [2] and in the series with HCT-116 [4] was 12 to 25% each time. The pKa in [10] amounted to 5.7.

On to `CCCn1c2cccc3oc4cccc5oc6cccc1c6[c+](c45)c32`, for which the Activity with MDA-MB-231 [1] worked out at 12.9%; in the series on MDA-MB-231 [5], 27.8%; with MDA-MB-231 [9], 30.6%. For the same compound, in the series on Calf thymus DNA [11], the Kb turned out to be 8.1 ×10⁶ /M. Besides, the inhibition result with MDA-MB-231 [2] and in the series on HCT-116 [4] was “Active” throughout. The IC50 in the series on MDA-MB-231 [3] is 87.5 nM; in the series on HCT-116 [6], 256 to 321 nM; in the series with HCT-116 [8], 38 nM. The “pKR+” value in [7] stood at 14.5.

For the compound `CCCCn1c2cccc3c2[c+]2c4c1cccc4n(CCCC)c1cccc(c12)n3CCCC.F[B-](F)(F)F`, the inhibition entry with HCT-116 [4] is “Active”. In addition, the “pKR+” value in series [7] is 23.7.

What is called Tm is the temperature at the midpoint of the melting transition. On to `c1cc2oc3cccc4oc5cccc6oc(c1)c2[c+](c34)c65`, for which the Activity in the series with MDA-MB-231 [1] stood at 8.8%; with MDA-MB-231 [5], 43.6%; in the series on MDA-MB-231 [9] it was 57.5%. Further, the Tm with dsDNA was determined as 57.3 °C. The IC50 is 448 nM in the series on MDA-MB-231 [3], 708 nM with HCT-116 [6] and over 1000 nM in the series on HCT-116 [8]. In addition, the viability at 10 µM with MDA-MB-231 [12] and with HCT-116 [13] was under 1% in each case. In addition, the outcome in the series on MDA-MB-231 [14] was inactive. The Kb in the series with Calf thymus DNA [15] and in the series with Calf thymus DNA [16] was 4.1 ×10⁴ /M each time. For the same compound, the “pKR+” value in [7] was found to be 9.1. The outcome in the series on MDA-MB-231 [17] and in the series on MDA-MB-231 [18] was Active.

Consider `CC[C@@]1(O)C(=O)OCc2c1cc1n(c2=O)Cc2cc3ccccc3nc2-1` [CAMPTOTHECIN], for which the Activity in the series on MDA-MB-231 [1] is 73.6%. The IC50 in the series on MDA-MB-231 [3] was 28.4 nM; in the series on HCT-116 [6], 8.5 nM. For the same compound, the outcome in the series with MDA-MB-231 [19] was Active.

The record behind these values is ChEMBL document CHEMBL4373677, “The cytotoxic potential of cationic triangulenes against tumour cells” (Medchemcomm, 2019).
